Among the data in ChEMBL document CHEMBL1275319, “Synthesis and cytotoxicity evaluation of novel 1,4-disubstituted 1,2,3-triazoles via CuI catalysed 1,3-dipolar cycloaddition” (Eur J Med Chem, 2010) are IC50 and inhibition values, retold here.

SMILES strings stand for the structures.

For one assay, the system named is HeLa. The assay can be described thus: Antiproliferative activity against human HeLa cells after 48 hrs by MTT assay. The class given is functional, cell-based. The gist of the method: (§1)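 MTT viability read-out; cells cultured in DMEM and exposed to compound for 48 h. IC50 taken as the concentration giving 50% inhibition of tumour cell proliferation.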
In general terms: Formazan colour is commonly taken as a measure of viable cells.

The subject of another assay is HT-29. Put plainly: Antiproliferative activity against human HT-29 cells after 48 hrs by MTT assay. The class given is functional, cell-based. Particulars: HT-29, 48 h. The essentials: as §1
The next assay has as its system A549. The assay can be described thus: Antiproliferative activity against human A549 cells after 48 hrs by MTT assay. To be noted: A549, 48 h. The class given is functional, cell-based. The gist of the method: as §1
The nature of assay [1]: Inhibition of tubulin polymerization at 3 uM. The gist of the method:
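Reaction started by GTP addition and run protected from light at 37 °C. Polymerization followed as fluorescence increase at 360/420 nm excitation/emission. Percent inhibition calculated relative to untreated control.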

Assay [2] can be described thus: Inhibition of tubulin polymerization at 30 uM. The essentials: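 GTP addition starts the reaction, run protected from light at 37 °C. Polymerization followed as fluorescence increase at 360/420 nm excitation/emission; % inhibition calculated against untreated control.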

For `O=C(Cn1cc(-c2ccccc2)nn1)c1ccc(Cl)cc1`, the half-inhibitory concentration (IC50) with HeLa, with HT-29 and in the assay with A549 was over 300 µM in each case.
As to `O=C(Cn1cc(CO)nn1)c1ccccc1`, the half-inhibitory concentration (IC50) in the assay with HeLa, with HT-29 and in the assay on A549 was over 300 µM in each case.
In the case of `Cc1ccc(C(=O)Cn2cc(-c3ccccc3)nn2)cc1`, the IC50 in the assay on HeLa, with HT-29 and with A549 was over 300 µM throughout.
For `COc1ccc(-c2cn(CC(=O)c3ccccc3)nn2)cc1`, the half-inhibitory concentration (IC50) was over 300 µM in the assay on HeLa, over 300 µM with HT-29 and 187 µM in the assay with A549.
As for `O=C(Cn1cc(-c2ccccc2)nn1)c1ccccc1`, the concentration for half-maximal inhibition (IC50) in the assay on HeLa, with HT-29 and in the assay with A549 was over 300 µM throughout.
`CC(C(=O)c1ccccc1)n1cc(-c2ccccc2)nn1` (configuration not stated): the IC50 in the assay on HeLa, with HT-29 and in the assay on A549 was over 300 µM throughout.
With `CCCCCCc1cn(CC(=O)c2ccccc2)nn1`, the concentration for half-maximal inhibition (IC50) in the assay with HeLa, in the assay on HT-29 and with A549 was over 300 µM throughout.
Compound `COc1cc([C@@H]2c3cc4c(cc3[C@H](O)[C@H]3COC(=O)[C@H]23)OCO4)cc(OC)c1OC` displayed an inhibition in assay [1] of 58.1%.
Consider `O=C(Cn1cc(-c2ccccn2)nn1)c1ccccc1`, for which the IC50 in the assay on HeLa, with HT-29 and in the assay with A549 was over 300 µM in each case.
For the compound `CCC(C(=O)c1ccccc1)n1cc(-c2ccccc2)nn1` (configuration not stated), the figures for the IC50 in the assay on HeLa, in the assay on HT-29 and with A549 were 155 µM, 116 µM and 26 µM, respectively. Besides, in assay [2], the inhibition is 19.3%.
In the case of `COc1ccc2cc(-c3cn(CC(=O)c4ccccc4)nn3)ccc2c1`, the 50% inhibitory concentration (IC50) in the assay on HeLa, in the assay on HT-29 and in the assay on A549 was over 300 µM throughout.
As for `O=C(Cn1cc(-c2ccccc2)nn1)c1ccc(Br)cc1`, the IC50 in the assay on HeLa, in the assay with HT-29 and in the assay with A549 was over 300 µM throughout.
Take `Cc1ccc(-c2cn(CC(=O)c3ccccc3)nn2)cc1`: the 50% inhibitory concentration (IC50) in the assay on HeLa is over 300 µM; in the assay with HT-29, 238 µM; in the assay with A549, 292 µM. Moreover, the inhibition in assay [2] amounted to 2.8%.
Turning to `COc1cc2c(c(OC)c1OC)-c1ccc(OC)c(=O)cc1[C@@H](NC(C)=O)CC2` [COLCHICINE], the 50% inhibitory concentration (IC50) in the assay with HeLa, in the assay with HT-29 and in the assay on A549 was under 1 µM each time. Further, the inhibition in assay [1] was 53.8%.
`COc1ccc(C(=O)Cn2cc(-c3ccccc3)nn2)cc1`: the IC50 is over 300 µM in the assay with HeLa, 49 µM with HT-29 and over 300 µM in the assay on A549. The compound also returned an inhibition in assay [2] of 14.1%.
`O=C(Cn1cc(-c2ccsc2)nn1)c1ccccc1`: the half-maximal inhibitory concentration (IC50) was over 300 µM in the assay on HeLa, over 300 µM with HT-29 and 260 µM with A549.
In the case of `Cc1cc(C)c(-c2cn(CC(=O)c3ccccc3)nn2)cc1C`, the values for the concentration for half-maximal inhibition (IC50) with HeLa, in the assay with HT-29 and with A549 were over 300 µM, 190 µM and 91 µM, respectively. The compound also yielded an inhibition in assay [2] of 6.6%.
Take `CCCCCc1ccc(-c2cn(CC(=O)c3ccccc3)nn2)cc1`: the IC50 in the assay on HeLa, in the assay on HT-29 and with A549 was over 300 µM in each case.

Broadly, the IC50 is the point on the concentration scale where inhibition reaches its midpoint. The low end stands for greater potency, the high end for weaker potency. As usually defined, the inhibition is the share of the control response that was lost under treatment. A higher inhibition goes with a strong effect.
